For experiment [1], the system named is Staphylococcus aureus. In words: Antimicrobial activity against Staphylococcus aureus ATCC 6538P by agar dilution method. In kind it is functional. To be noted: Staphylococcus aureus, ATCC 6538P; read-out: MIC. In outline:
(§1)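 Read-out is the minimal inhibitory concentration, found by agar dilution against the named strain.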

Experiment [2] deals with Bacillus spizizenii. In words: Antimicrobial activity against Bacillus subtilis ATCC 6633 by agar dilution method. The format is functional. Particulars: Bacillus spizizenii, ATCC 6633; read-out: MIC. The gist of the method:
as §1
On the technique in general: In agar dilution the substance is mixed into plates at graded concentrations.

Experiment [3] concerns Klebsiella pneumoniae. Put plainly: Antimicrobial activity against Klebsiella pneumoniae ATCC 10031 by agar dilution method. The format is functional. Particulars: Klebsiella pneumoniae, ATCC 10031; read-out: MIC. The gist of the method:
as §1

For experiment [4], the target named is Bacterial 70S ribosome (Bacteria) (UniProt P0A7V0+P60723+P0AG67+P0A7R5+P0A7R9+P0A7S3+P0A7S9+P0AG59+P0ADZ4+P0A7T3+P0AG63+P0A7T7+P0A7U3+P0A7U7+P68679+P0A7V3+P0A7V8+P0A7W1+P02358+P02359+P0A7W7+P0A7X3+P0A7J3+P0A7J7+P0AA10+P0ADY3+P02413+P0ADY7+P0AG44+P0C018+P0A7K6+P0A7L0+P0A7L3+P0AG48+P61175+P0ADZ0+P60624+P68919+P0A7L8+P0A7M2+P0A7M6+P60422+P0AG51+P0A7N1+P0A7M9+P0A7N4+P0A7N9+P0A7P5+P0A7Q1+Q2EEQ2+P0A7Q6+P60438+P62399+P0AG55+P0A7K2). In words: (§2) Displacement of [14C]erythromycin from Escherichia coli ribosomes after 30 mins by scintillation spectrometer analysis. In outline: (§3)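 NH4Cl-washed E. coli ribosomes with [14C]erythromycin A and varied competitor concentrations in 0.01 M Tris-HCl pH 7.2, 0.1 M KCl, 0.004 M MgCl2, 0.01 M NH4Cl. Incubated 30 min at 24 °C, stopped by dilution in cold Tris/KCl/MgCl2 buffer, membrane-filtered, washed three times, dried, scintillation counted. Reports the concentration giving 50% inhibition of binding.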
In general terms: In a radioligand displacement assay an active substance lowers the binding of a labelled ligand.

Experiment [5] addresses Bacterial 70S ribosome. Described as §2. The gist of the method: as §3

Here are results for nine compounds from ChEMBL document CHEMBL3244414, “Structure-activity relationships among the O-acyl derivatives of leucomycin. Correlation of minimal inhibitory concentrations with binding to Escherichia coli ribosomes” (J Med Chem, 1977).

A word on the MIC: it is the smallest concentration in the dilution series that meets the test's criterion for growth inhibition. As usually defined, the IC50 is the concentration that gives 50% inhibition.

In brackets after ≈: the same amount, converted by molar mass.

Turning to `CCCC(=O)O[C@H]1[C@H](C)O[C@@H](O[C@H]2[C@H](N(C)C)[C@@H](O)[C@H](O[C@H]3[C@@H](CC=O)C[C@@H](C)[C@@H](O)/C=C/C=C/C[C@@H](C)OC(=O)C[C@@H](OC(C)=O)[C@@H]3OC)O[C@@H]2C)C[C@@]1(C)O`, the MIC turned out to be 0.8 µg/mL (≈ 0.983 µM) in experiment [1], 1.6 µg/mL (≈ 1.97 µM) in experiment [2] and 50 µg/mL (≈ 61.4 µM) in experiment [3]. The compound also came in with a pK50 in experiment [4] of 5.9. This compound also showed an IC50 in experiment [5] of 1200 nM.
The like results for `CCCC(=O)O[C@H]1[C@H](C)O[C@@H](O[C@H]2[C@H](N(C)C)[C@@H](OC(=O)CC)[C@H](O[C@H]3[C@@H](CC=O)C[C@@H](C)[C@@H](O)/C=C/C=C/C[C@@H](C)OC(=O)C[C@@H](OC(C)=O)[C@@H]3OC)O[C@@H]2C)C[C@@]1(C)O` were, in that order, 1.6 µg/mL (≈ 1.84 µM), 0.8 µg/mL (≈ 0.919 µM), 25 µg/mL (≈ 28.7 µM), 4.8 and 17800 nM.
The matching figures for `CCCC(=O)O[C@H]1[C@H](C)O[C@@H](O[C@H]2[C@H](N(C)C)[C@@H](O)[C@H](O[C@H]3[C@@H](CC=O)C[C@@H](C)[C@@H](OC(C)=O)/C=C/C=C/C[C@@H](C)OC(=O)C[C@@H](O)[C@@H]3OC)O[C@@H]2C)C[C@@]1(C)O`: 1.6 µg/mL (≈ 1.97 µM), 0.4 µg/mL (≈ 0.491 µM), 25 µg/mL (≈ 30.7 µM), 6.1 and 900 nM.
For `CCCC(=O)O[C@H]1[C@H](C)O[C@@H](O[C@H]2[C@H](N(C)C)[C@@H](O)[C@H](O[C@H]3[C@@H](CC=O)C[C@@H](C)[C@@H](O)/C=C/C=C/C[C@@H](C)OC(=O)C[C@@H](O)[C@@H]3OC)O[C@@H]2C)C[C@@]1(C)O`, the MIC in experiment [1] was determined as 0.4 µg/mL (≈ 0.518 µM); in experiment [2], 0.8 µg/mL (≈ 1.04 µM); in experiment [3], 12.5 µg/mL (≈ 16.2 µM). Besides, the pK50 in experiment [4] stood at 6. This compound had a 50% inhibitory concentration (IC50) in experiment [5] of 1100 nM.
The like results for `CCCC(=O)O[C@H]1[C@H](C)O[C@@H](O[C@H]2[C@H](N(C)C)[C@@H](OC(=O)CCC(=O)O)[C@H](O[C@H]3[C@@H](CC=O)C[C@@H](C)[C@@H](OC(=O)CCC(=O)O)/C=C/C=C/C[C@@H](C)OC(=O)C[C@@H](O)[C@@H]3OC)O[C@@H]2C)C[C@@]1(C)O` were, in that order, 6.3 µg/mL (≈ 6.48 µM), 3.1 µg/mL (≈ 3.19 µM), 50 µg/mL (≈ 51.4 µM), 5.6 and 2800 nM.
The like results for `CO[C@@H]1[C@@H](O[C@@H]2O[C@H](C)[C@@H](O[C@H]3C[C@@](C)(O)[C@@H](OC(C)=O)[C@H](C)O3)[C@H](N(C)C)[C@H]2O)[C@@H](CC=O)C[C@@H](C)[C@@H](O)/C=C/C=C/C[C@@H](C)OC(=O)C[C@H]1OC(C)=O` were, in that order, 3.1 µg/mL (≈ 3.94 µM), 6.3 µg/mL (≈ 8.02 µM), 100 µg/mL (≈ 127 µM), 5.2 and 6700 nM.
The matching figures for `CO[C@@H]1[C@@H](O[C@@H]2O[C@H](C)[C@@H](O[C@H]3C[C@@](C)(O)[C@@H](OC(C)=O)[C@H](C)O3)[C@H](N(C)C)[C@H]2O)[C@@H](CC=O)C[C@@H](C)[C@@H](OC(C)=O)/C=C/C=C/C[C@@H](C)OC(=O)C[C@H]1O`: 6.3 µg/mL (≈ 8.02 µM), 3.1 µg/mL (≈ 3.94 µM), 50 µg/mL (≈ 63.6 µM), 5.7 and 2100 nM.
Consider `CO[C@@H]1[C@@H](O[C@@H]2O[C@H](C)[C@@H](O[C@H]3C[C@@](C)(O)[C@@H](O)[C@H](C)O3)[C@H](N(C)C)[C@H]2O)[C@@H](CC=O)C[C@@H](C)[C@@H](O)/C=C/C=C/C[C@@H](C)OC(=O)C[C@H]1OC(C)=O`, for which the MIC in experiment [1] was determined as 12.5 µg/mL (≈ 16.8 µM); in experiment [2], 6.3 µg/mL (≈ 8.47 µM); in experiment [3], 100 µg/mL (≈ 134 µM). In experiment [4], this compound had a pK50 of 5. The IC50 in experiment [5] turned out to be 10700 nM.
As for `CO[C@@H]1[C@@H](O[C@@H]2O[C@H](C)[C@@H](O[C@H]3C[C@@](C)(O)[C@@H](OC(=O)CC(C)C)[C@H](C)O3)[C@H](N(C)C)[C@H]2O)[C@@H](CC=O)C[C@@H](C)[C@@H](OC(=O)C(Cl)Cl)/C=C/C=C/C[C@@H](C)OC(=O)C[C@H]1OC(C)=O`, the minimal inhibitory concentration (MIC) in experiment [1] came to 1.6 µg/mL (≈ 1.7 µM); in experiment [2], 0.8 µg/mL (≈ 0.852 µM); in experiment [3], 50 µg/mL (≈ 53.3 µM). For the same compound, in experiment [4], the pK50 is 5.9. Besides, the IC50 in experiment [5] came out at 1400 nM.
